Activity calls are given as the source filed them. No cut-off for these calls is given here.
Experiments:
[1] = target: T1, B1 bradykinin receptor (Homo sapiens, UniProt P46663); experiment: Binding affinity to human bradykinin B1 receptor
T1 sequence (P46663 whole entry): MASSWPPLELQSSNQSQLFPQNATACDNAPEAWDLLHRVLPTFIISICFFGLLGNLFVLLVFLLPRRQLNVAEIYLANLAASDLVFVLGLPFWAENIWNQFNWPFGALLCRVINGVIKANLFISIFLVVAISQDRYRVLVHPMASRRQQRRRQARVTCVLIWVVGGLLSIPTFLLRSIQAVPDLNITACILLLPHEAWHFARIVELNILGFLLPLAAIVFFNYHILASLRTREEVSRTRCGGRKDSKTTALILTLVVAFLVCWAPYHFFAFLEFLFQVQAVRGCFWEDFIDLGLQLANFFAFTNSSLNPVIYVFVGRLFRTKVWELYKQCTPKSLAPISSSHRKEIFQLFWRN

[2] = target: T2, B2 bradykinin receptor (Cavia porcellus) (UniProt O70526); experiment: Inhibition of BK-induced bronchoconstriction in Dunkin Hartley guinea pig at 300 nmol/kg, it; type: functional; set-up: scale not given: the % may be the effect or the level left
T2 sequence (whole entry): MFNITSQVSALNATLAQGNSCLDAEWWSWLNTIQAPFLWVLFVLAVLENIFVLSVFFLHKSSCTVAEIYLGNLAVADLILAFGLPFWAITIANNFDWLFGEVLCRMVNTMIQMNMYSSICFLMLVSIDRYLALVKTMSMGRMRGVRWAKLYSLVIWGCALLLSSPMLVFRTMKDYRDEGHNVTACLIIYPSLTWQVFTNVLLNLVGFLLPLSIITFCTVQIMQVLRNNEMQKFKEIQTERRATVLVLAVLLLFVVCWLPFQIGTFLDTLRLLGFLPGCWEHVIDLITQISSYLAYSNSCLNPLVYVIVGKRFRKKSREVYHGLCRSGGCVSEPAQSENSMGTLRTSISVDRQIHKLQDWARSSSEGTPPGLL
Method in brief: (§1)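 Compound was given intratracheally to anaesthetized guinea pigs. Five min later, BK (10 nmol/kg iv) challenge was given and repeated every 30 min for 210 min. Pulmonary insufflation pressure was monitored. Result is Σ%: residual BK response as % of basal, normalized to control at 5–210 min time points, expressed as % of theoretical maximum.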

[3] = target: T2, B2 bradykinin receptor (Cavia porcellus); experiment: Effect on BK-induced hypotension in Dunkin Hartley guinea pig at 300 nmol/kg, it; type: functional
Method in brief: as §1, with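 “Blood” for “Pulmonary insufflation”, “each observation” for “5–210 min”, “(5–210 min),” for “points,”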

[4] = target: T3, B2 bradykinin receptor (Homo sapiens, UniProt P30411); experiment: Antagonist potency at human bradykinin B2 receptor assessed as effect on inositol monophosphate accumulation in CHOdhfr- cells; type: functional, cell-based; settings: read-out: pA2 (converted)
T3 sequence (P30411 whole entry): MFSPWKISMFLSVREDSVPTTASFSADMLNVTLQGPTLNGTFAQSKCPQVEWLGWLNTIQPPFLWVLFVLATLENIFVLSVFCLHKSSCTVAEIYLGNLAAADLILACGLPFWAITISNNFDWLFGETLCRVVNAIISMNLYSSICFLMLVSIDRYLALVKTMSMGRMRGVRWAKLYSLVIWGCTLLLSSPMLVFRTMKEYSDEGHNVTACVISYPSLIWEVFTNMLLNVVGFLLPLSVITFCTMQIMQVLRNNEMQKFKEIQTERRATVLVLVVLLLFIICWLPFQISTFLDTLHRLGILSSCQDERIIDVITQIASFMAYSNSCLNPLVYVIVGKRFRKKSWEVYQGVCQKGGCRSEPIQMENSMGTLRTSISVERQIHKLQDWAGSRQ
Method in brief: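 pA2 derived from antagonism of bradykinin-stimulated inositol monophosphate accumulation in CHOdhfr- cells stably transfected with the human B2 receptor.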

[5] = target: T3, B2 bradykinin receptor; experiment: Displacement of [3H]BK from human bradykinin B2 receptor transfected in CHO cells; type: cell-based
Method in brief: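 pKi from inhibition of specific [3H]-BK binding to membrane preparations of CHO cells stably transfected with the human B2 receptor.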

[6] = target: T4, B2 bradykinin receptor (Cavia porcellus, UniProt O70526); experiment: Antagonist potency on BK-induced contraction of guinea pig ileum longitudinal smooth muscle; type: functional, tissue-based; settings: read-out: pA2 (converted)
T4 sequence (O70526 whole entry): T2 sequence (whole entry)

[7] = target: T2, B2 bradykinin receptor (Cavia porcellus); experiment: Inhibition of BK-induced bronchoconstriction in Dunkin Hartley guinea pig at 10 nmol/kg, it; type: functional; set-up: scale not given: the % may be the effect or the level left; method in brief: as §1
[8] = target: T2, B2 bradykinin receptor (Cavia porcellus); experiment: Inhibition of BK-induced bronchoconstriction in Dunkin Hartley guinea pig at 30 nmol/kg, it; type: functional; set-up: scale not given: the % may be the effect or the level left; method in brief: as §1
[9] = species: Homo sapiens; experiment: Activity at nicotinic receptor at 1 uM
[10] = target: T2, B2 bradykinin receptor (Cavia porcellus); experiment: Inhibition of BK-induced bronchoconstriction in Dunkin Hartley guinea pig at 100 nmol/kg, it; type: functional; set-up: scale not given: the % may be the effect or the level left; method in brief: as §1
[11] = target: T2, B2 bradykinin receptor (Cavia porcellus); experiment: Effect on BK-induced hypotension in Dunkin Hartley guinea pig at 100 nmol/kg, it; type: functional
Method in brief: as §1, with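 “Blood” for “Pulmonary insufflation”, “each observation” for “5–210 min”, “(5–210 min),” for “points,”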

[12] = target: Muscarinic acetylcholine receptor (Homo sapiens) (UniProt P20309+P08173+P11229+P08172+P08912); experiment: Activity at muscarinic receptor at 1 uM; type: protein assay

SMILES: Cc1cc(C)c2cccc(OCc3c(Cl)ccc(S(=O)(=O)NC(C)(C)C(=O)N4CCN(C(=O)[C@@H](N)CCCCNC(=N)N)CC4)c3Cl)c2n1
- Ki [1]: > 10000 nM
- Activity [2]: 54%
- Activity [3]: 78%
- Kb [4]: 0.794 nM
- Ki [5]: 0.631 nM
- Kb [6]: 0.1 nM

SMILES: Cc1cc(C)c2cccc(OCc3c(Cl)ccc(S(=O)(=O)NC4(C(=O)N5CCN(C(=O)[C@@H](N)CCCCNC(=N)N)CC5)CCCC4)c3Cl)c2n1
- Ki [1]: > 10000 nM
- Activity [2]: 36%
- Activity [3]: 75%
- Kb [4]: 0.251 nM
- Ki [5]: 1 nM
- Kb [6]: 0.1 nM

SMILES: Cc1cc(C)c2cccc(OCc3c(Cl)ccc(S(=O)(=O)N4CCC[C@@H]4C(=O)NCCCNC(=O)c4ccc(C(=N)N)cc4)c3Cl)c2n1
- Ki [1]: > 10000 nM
- Activity [2]: 96%
- Activity [3]: 100%
- Kb [4]: 0.398 nM
- Activity [7]: 73%
- Ki [5]: 0.398 nM
- Kb [6]: 0.316 nM

SMILES: Cc1cc(C)c2cccc(OCc3c(Cl)ccc(S(=O)(=O)NC4(C(=O)N5CCN(C(=O)C[C@@H](N)CCCN(C)C)CC5)CCCC4)c3Cl)c2n1
- Ki [1]: > 10000 nM
- Activity [2]: 21%
- Activity [3]: 51%
- Kb [4]: 1.58 nM
- Ki [5]: 0.631 nM
- Kb [6]: 0.0398 nM

SMILES: Cc1cc(C)c2cccc(OCc3c(Cl)ccc(S(=O)(=O)NC4(C(=O)N5CCN(C(=O)[C@@H](N)CCC[N+](C)(C)C)CC5)CCOCC4)c3Cl)c2n1 [FASITIBANT]
- Activity [8]: 39%
- Ki [1]: > 10000 nM
- Activity [9]: inactive
- Activity [10]: 13%
- Activity [7]: 63%
- Activity [11]: 60%
- Activity [12]: inactive
